# This is a sample that favours compounds with a hit; in the whole collection about 2.6% have one here.
# ERAP1 inh: blocks human ERAP1 aminopeptidase activity; 340,000 compounds, 0.15% hits; recombinant ERAP1, Leu-AMC fluorescence, 60 min; inhibition, % at 10.7 µM;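 active = mean replicate inhibition of at least 30%, or all replicates individually reaching that 30% level; inactive = mean below 30% and not every replicate reaching it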;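 note: 0% = neutral control wells and 100% = L-leucinethiol positive control wells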
# CFTR F508del cor: correctors of CFTR F508del function in bronchial epithelial cells. AID 720511. CFBE cells, YFP halide quenching; stimulated with forskolin plus potentiator P3; % fluorescence drop versus neutral controls. activity (quench increase), % at 7.58 µM. 350,000 compounds, 0.36% hits;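 active = mean added fluorescence quench of at least 8% versus neutral control, with both replicates also reaching 8%; inconclusive = only one of the mean or replicate conditions met; inactive = mean below 8% and not both replicates reaching 8%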;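 note: cells transiently co-express mutant CFTR-F508del with the halide-sensitive YFP; corrector assay measuring rescue of mutant channel to the surface after 24 h compound exposure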
# E-sel inducer: induces E-selectin expression in human endothelial cells; activation, % at 7.58 µM; AID 686992; HUVEC E-selectin immunofluorescence imaging; normalized: neutral wells 0, TNF-alpha wells 100; 260,000 compounds, 0.37% hits;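 active = mean E-selectin-positive cell signal at least 10% of the positive control, reached in at least 60% of replicates, without over 20% cell loss; inconclusive = no rule given, readout overlaps actives, possibly toxicity-flagged; inactive = the rest, including those meeting only one limit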
# Target sequence (P16581 whole entry, looked up): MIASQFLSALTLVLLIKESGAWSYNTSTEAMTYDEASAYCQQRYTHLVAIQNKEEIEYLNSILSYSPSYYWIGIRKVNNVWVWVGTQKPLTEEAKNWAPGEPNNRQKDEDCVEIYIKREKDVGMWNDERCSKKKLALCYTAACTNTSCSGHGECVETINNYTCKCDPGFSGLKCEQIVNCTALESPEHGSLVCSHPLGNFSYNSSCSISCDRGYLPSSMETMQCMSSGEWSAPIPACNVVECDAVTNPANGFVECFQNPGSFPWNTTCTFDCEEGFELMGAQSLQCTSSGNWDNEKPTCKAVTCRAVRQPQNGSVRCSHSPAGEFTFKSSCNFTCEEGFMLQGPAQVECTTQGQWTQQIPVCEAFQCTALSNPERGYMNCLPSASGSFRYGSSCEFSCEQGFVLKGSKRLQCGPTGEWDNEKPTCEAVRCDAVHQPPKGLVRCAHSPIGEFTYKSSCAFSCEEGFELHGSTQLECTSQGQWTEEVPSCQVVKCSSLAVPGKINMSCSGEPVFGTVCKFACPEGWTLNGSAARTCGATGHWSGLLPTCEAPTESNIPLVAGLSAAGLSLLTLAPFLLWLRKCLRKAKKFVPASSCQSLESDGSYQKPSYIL
#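 Test system: HUVEC | Signal: Immunofluorescence imaging | Read-out: Percent E-selectin-positive cells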
# INS-1E GSIS act: GLuc luminescence reporter in INS-1E cells, primary screen for activators of glucose-dependent secretion of insulin; INS-1E GLuc reporter insulin secretion, 2-3 h; activation, % at 16.6 µM; 370,000 compounds, 0.61% hits; AID 743287;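 active = lowest replicate activation of at least 40%, so every replicate reaches that level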;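 note: 0% = median of neutral control wells and 100% = median of IBMX positive control wells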
# miR122 inh: blocks miR-122 activity in Huh7 sensor cells; Huh7 miR-122 Renilla luciferase sensor, 48 h; neutral wells = 0, positive control = 100; activation (reporter increase), % at 12.5 µM; 340,000 compounds, 0.3% hits; AID 602342;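 active = mean replicate activation score at least 90 and every replicate individually at or above 90; inconclusive = only one of the two criteria met; inactive = neither criterion met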;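 note: higher luciferase means less miR-122 activity so hits act as miR-122 inhibitors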
# DENV2 CPE rescue: inhibitors of DENV2 cytopathic effect; DENV2-infected cells, cytopathic effect rescue, plate reader; CPE inhibition, % at 9.99 µM; 350,000 compounds, 1.7% hits; in the data active = CPE inhibition above about 20%, passing the limit was not always enough; inconclusive = no clear call, values can overlap the other calls; tested in BHK-21 cells;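 note: 0% = median of neutral control wells and 100% = median of positive control wells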
# * hit, by the source's call; u = inconclusive; x = no result shown; ! = a repeat was not active; [ ] = dose if it differs, or a comment.
SMILES,ERAP1 inh,CFTR F508del cor,E-sel inducer,INS-1E GSIS act,miR122 inh,DENV2 CPE rescue
C=CCNC(=O)/C(C#N)=C/c1cn(-c2ccccc2)nc1-c1ccc(OC)c([N+](=O)[O-])c1,x,x,x,-30.1,147.3*,x
COc1ccc(C)cc1NC(=O)C(OC(=O)c1cnc(C)cn1)c1ccccc1 (stereo not drawn),-0.8,-0.6,x,-3.3,x,2.9
CCOc1ccccc1C(=O)N1CCN(c2cccc(Cl)c2)CC1,x,x,x,-19.2,138.8*,x
COc1ccc(-c2ccc([C@H]3[C@@H](CO)N4C(=O)CN(C(=O)C5CCCC5)C[C@H]34)cc2)cc1,-1.2,1.5,0.1,-6.8,x,4.0
CNC[C@@H]1Oc2ccc(NS(=O)(=O)c3ccc(Cl)cc3)cc2CC(=O)N([C@@H](C)CO)C[C@@H]1C,3.4,-1.8,0.0,-3.5,1.6[16.7 µM],40.7*
CC1=C(C(=O)N(C)C)CC(CC(=O)NC2CCCCC2)C(=O)N1Cc1ccc(C(C)(C)C)cc1 (stereo not drawn),-3.6,0.2,x,x,7.9,42.9*
Cc1ccccc1CN1CCN(S(C)(=O)=O)CC1,0.9,x,x,4.2,-7.1,x
CN1c2ccc(-c3cccc(C#N)c3)cc2[C@H]2[C@H](CCN2C(=O)NC2CCCC2)[C@@H]1CO,4.5,0.0,0.4,-12.5,x,6.6
COCC(=O)N(C)C[C@@H]1Oc2cc(-c3cccnc3)ccc2S(=O)(=O)N([C@H](C)CO)C[C@H]1C,-1.9,-0.9,0.1,9.1,-1.4[16.7 µM],-2.3
C[C@H](CO)N1C[C@H](C)[C@@H](CN(C)Cc2ccc(Oc3ccccc3)cc2)Oc2c(NC(=O)c3ccncc3)cccc2C1=O,1.7,2.0,-0.2,-42.0,110.9*[16.7 µM],4.7
C[C@@H]1CN([C@@H](C)CO)C(=O)c2cc(NS(=O)(=O)c3cccs3)ccc2O[C@H]1CN(C)C(=O)Nc1ccc2c(c1)OCO2,1.0,-0.6,284.1*,-8.0,-2.1[16.7 µM],5.2
C[C@H]1CN([C@@H](C)CO)S(=O)(=O)c2ccc(C3=CCCC3)cc2O[C@@H]1CN(C)C(=O)CN(C)C,8.1,2.1,0.1,-1.1,10.9[16.7 µM],7.1
C[C@@H]1CCCCO[C@@H](CN(C)C(=O)Nc2ccc(C(F)(F)F)cc2)[C@H](C)CN([C@H](C)CO)C(=O)c2cc(NS(=O)(=O)c3ccccc3)ccc2O1,-5.2,-1.7,0.0,8.4,-14.4[16.7 µM],38.4*
COc1ccc(S(=O)(=O)N(C)C[C@@H]2Oc3c(NC(=O)CCCCCC(=O)Nc4ccccc4N)cccc3C(=O)N([C@@H](C)CO)C[C@H]2C)cc1,1.5,0.2,-0.4,2.0,x,7.7
C[C@@H]1CCCCO[C@@H](CN(C)C(=O)Cc2ccccc2)[C@@H](C)CN([C@H](C)CO)C(=O)c2cc(NC(=O)CCCCCC(=O)Nc3ccccc3N)ccc2O1,-1.6,-1.7,-0.3,3.2,9.7[16.7 µM],-1.3
C[C@H]1CN([C@@H](C)CO)C(=O)c2cccc(NS(C)(=O)=O)c2O[C@@H]1CN(C)Cc1ccc(-c2ccccc2)cc1,-1.6,1.2,0.0,2.6,24.1[16.7 µM],-6.6
COc1cccc(C(=O)Nc2ccc3c(c2)C(=O)N(C)C[C@H](OC)[C@H](C)CN(C(=O)C2CCCC2)[C@@H](C)CO3)c1,-0.8,-1.1,0.0,-37.4,9.9[16.7 µM],38.2*
CCCNC(=O)N1C[C@@H](C)[C@H](OC)CN(C)C(=O)c2cc(NS(=O)(=O)CC(F)(F)F)ccc2OC[C@@H]1C,1.0,-2.2,-0.2,2.7,x,60.2*
COc1ccc([C@H]2CC=CC[C@H](C)Oc3ccccc3C(=O)N(C)[C@H](C)C(=O)N2)c(OC)c1 (mixture of isomers),x,x,x,-19.5,x,x
CCCC(=O)N1CC2(C1)CN(C(=O)C1CCCCC1)[C@H](CO)c1[nH]c3cc(OC)ccc3c12,1.2,-0.7,0.1,-6.8,x,6.7
CN1C(=O)c2cc(NC(=O)c3cccs3)ccc2OC[C@@H]2O[C@@H](CC(=O)NCCN3CCCCC3)CC[C@H]21,-1.8,-4.5,0.0,-3.3,-83.3[16.7 µM],40.5*
COc1cccc(-c2ccc(CC[C@H]3O[C@H]4CC[C@H](CO)O[C@H]4C[C@@H]3NC(=O)c3cnccn3)cc2)c1,2.5,0.3,x,x,x,u
CO[C@H]1CN(C)C(=O)c2ccc(NS(=O)(=O)c3cccc(F)c3)cc2OC[C@@H](C)N(Cc2cc(F)ccc2F)C[C@H]1C,-3.2,0.2,-0.3,-33.1,x,48.9*
CC(C)NC(=O)N(C)C[C@H]1Oc2ccccc2C(=O)N(C)C[C@@H]1C,x,x,x,11.1,x,x
Cc1cccc(NC(=S)N2CCCCCC2)c1C,0.5,0.2,0.0,-2.8,-2.2,54.8*
CCCCOC(=O)CCN1C(=O)/C(=C2\SC(=S)N(CCC(=O)OCCCC)C2=O)SC1=S,2.7,-0.1,x,x,-5.3,75.0*
CO[C@@]12[C@@H]3N[C@@H]3CN1C1=C(C(=O)C(N)=C(C)C1=O)[C@@H]2COC(N)=O,-5.1,14.3*,0.0,31.4,-4.5,1.5
CO[C@@H]1CN(C)C(=O)c2cc(NC(C)=O)ccc2OC[C@@H](C)N(C(=O)c2ccccn2)C[C@H]1C,x,4.4,0.1,3.6,7.8[16.7 µM],1.2
C#CCOCCOCCOCCNc1nc(N2CCN(C(=O)[C@H](CC(N)=O)n3cc(C(N)[C@H](C)CC)nn3)CC2)nc(N2CCN(C(=O)[C@H](CC(N)=O)n3cc(C(N)[C@@H](C)CC)nn3)CC2)n1 (stereo partly drawn),x,-3.2,0.5,5.8,3.6,20.6*
Cc1noc(C)c1NC(=O)N(C)C[C@@H]1Oc2ccc(NC(=O)Cn3cnnn3)cc2C(=O)N([C@@H](C)CO)C[C@@H]1C,1.4,-0.7,102.7*,-1.0,-1.2[16.7 µM],4.0

# High-throughput results deposited in PubChem BioAssay by Broad Institute.
